Hits are enriched below; roughly 2.3% of the tested compounds scored in any of these assays.
SF1 activator = activators of human SF-1, primary screen, cell-based, CHO-K1, Gal4-SF-1 LBD, luciferase luminescence; 65,000 compounds, 1.9% hits; CHO-K1 Gal4-SF-1 LBD luciferase reporter; % increase over DMSO SF-1-specific signal; activation, % at 10 µM; AID 522, 2006;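 active = activation above the mean activation of all tested compounds plus 3 SD, cut at about 50% in these data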
Target sequence (Q13285 whole entry, looked up, the tested form may be a part): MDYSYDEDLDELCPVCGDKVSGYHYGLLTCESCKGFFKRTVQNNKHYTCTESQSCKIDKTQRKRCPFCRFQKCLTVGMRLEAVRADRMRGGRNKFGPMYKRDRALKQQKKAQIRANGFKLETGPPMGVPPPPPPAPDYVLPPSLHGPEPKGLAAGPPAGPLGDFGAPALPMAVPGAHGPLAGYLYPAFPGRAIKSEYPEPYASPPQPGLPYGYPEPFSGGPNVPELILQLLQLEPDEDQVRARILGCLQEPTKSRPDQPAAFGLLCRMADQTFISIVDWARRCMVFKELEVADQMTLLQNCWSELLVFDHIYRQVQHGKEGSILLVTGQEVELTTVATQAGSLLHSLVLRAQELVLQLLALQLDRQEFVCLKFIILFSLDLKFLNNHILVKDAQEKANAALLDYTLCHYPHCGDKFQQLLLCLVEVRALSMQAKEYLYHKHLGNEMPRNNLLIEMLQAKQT
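Test system: transient Gal4-SF-1 LBD reporter, CHO-K1; Amount: 4,000 CHO-K1 cells per well; Doses: 10 µM only; Timing: compound exposure 20 h at 37 °C; Signal: luciferase light emission; Read-out basis: percent activation relative to DMSO median and mock-transfected background; Control set: DMSO negative control and −SF1 background wells; Replicates: one test per compound.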
RORA act = activators of orphan receptor RORA, primary screen, cell-based, luminescence | activation, % at 10 µM | AID 560, 2006 | Nuclear receptor ROR-alpha (Homo sapiens), P35398 | CHO-K1 Gal4-RORA LBD luciferase reporter; percent increase over mock-subtracted basal signal | 65,000 compounds, 1.5% hits;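 active = activation above the mean of all tested compounds plus 3 SD, cut at about 49% in these data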;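 also: 0% = DMSO-treated RORA cells and 100% = added signal equal to DMSO minus mock-transfected cells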
JNK3 blocker = JNK3 kinase activity inhibitors, primary screen, biochemical, human, purified enzyme. Mitogen-activated protein kinase 10 (Homo sapiens), P53779. HTS. inhibition, % at 8 µM. 60,000 compounds, 0.61% hits. AID 746, 2007; in the data active = inhibition above about 17%;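 also: 0% = DMSO and 100% = reference inhibitor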
MT1-MMP txn act = MT1-MMP promoter reporter activation – cell-based, luciferase luminescence, primary screen; HT1080 MT1-MMP promoter luciferase reporter, overnight; stronger effect = higher value; activation factor at 10 µM; 86,000 compounds, 0.16% hits; AID 750, 2007;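 active = activation factor of at least 2 for MT1-MMP transcription at 10 µM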
Active calls of the source: *; x = no result given.

SMILES	SF1 activator	RORA act	JNK3 blocker	MT1-MMP txn act
CCCC(=O)Nc1nc2ccc(OC)cc2s1	54.2*	56.0*	6.5	1.4
Cc1ccccc1C(=O)Nc1ccc(Cl)cn1	18.6	56.4*	1.4	1.4
COc1ccccc1CN(Cc1cc2cc(C)cc(C)c2[nH]c1=O)Cc1nnnn1CC1CCCO1 (stereo not drawn)	49.3	53.5*	5.6	1.1
COCCNc1oc(-c2ccc(Cl)cc2)nc1C#N	39.7	34.5	-2.8	1.4
Cc1ccc(-c2cc(-c3ccccc3)c3c(N)c(S(C)(=O)=O)sc3n2)cc1	x	x	x	1.1
CCOC(=O)c1ccccc1NC(=O)CSc1nnnn1C1CCCCC1	4.7	54.0*	-11.9	1
O=C(CN1C(=O)c2ccccc2S1(=O)=O)c1ccccc1	-41.6	-49.7	3.5	x
Cc1cc(NC(=O)CCC(=O)N(CC(=O)NCC2CCCO2)c2ccc3c(c2)OCCO3)no1 (stereo not drawn)	x	x	x	1.3
Cn1cccc1CNC(=O)Nc1ccc(Cl)cc1	53.9*	15.8	-10.0	1.6
Cc1ccc(C2=NN3C(C2)c2ccccc2OC32C(=O)Nc3ccccc32)cc1 (stereo not drawn)	x	x	x	2*
Cc1cc(C)n(CC2CC(=O)N(c3ccc(Cl)c(Cl)c3)C2=O)n1 (stereo not drawn)	1.3	-6.8	7.2	1.2
CCSc1nnc(-c2ccc(OC)cc2)o1	24.4	89.7*	1.8	1.1
O=C(c1cc2c(=O)oc3ccccc3c2s1)N1CCOCC1	29.4	46.0	2.8	1.2
O=S(=O)(NCCSc1nnnn1-c1ccccc1)c1cccs1	54.1*	22.1	2.5	1.3
Cc1cc(C)n2nc(Nc3ccccc3)cc2n1	62.2*	23.3	x	2*
Cc1onc(-c2ccccc2)c1C(=O)Nc1sc2c(c1C#N)CCC2	24.0	16.3	-4.4	1.1
Cc1cc(-c2nsc(=O)o2)c(S(C)(=O)=O)s1	-15.4	18.3	-0.2	1
COc1ccc(S(=O)(=O)Nc2ccccc2C(=O)NC(C)C)cc1OC	-7.1	4.5	-1.0	1.1
COc1ccc2nc(NC(=O)CSc3ccccc3)sc2c1	x	x	x	1.1
CC1CC(C)CN(c2ncnc3c2cnn3-c2ccc(Cl)cc2)C1 (stereo not drawn)	70.8*	54.1*	2.0	1.4
COc1ccc(CCC(=O)Nc2ccc(-c3noc(-c4ccc(OC)c(OC)c4)n3)cc2)cc1	75.4*	14.5	-3.1	1.4
c1ccc2c3c([nH]c2c1)-c1[nH]ncc1CC3	22.4	-10.5	54.4*	1.6
Cn1ncc2c1ncn1nc(COc3ccc4ccccc4c3)nc21	2.9	10.1	0.6	1.1
O=C(CCCCCN1C(=O)CCC1=O)Nc1ccc(Cl)c(C(F)(F)F)c1	x	x	x	1
O=P(N[C@@H](c1ccccc1)[C@@H]1C[C@H]1CCO)(c1ccccc1)c1ccccc1	x	x	x	1.3
SMILES	SF1 activator	RORA act	JNK3 blocker	MT1-MMP txn act
COc1ccc(Nc2nc(N)nc(CSc3n[nH]c(-c4ccccc4)n3)n2)cc1	9.9	-0.5	-2.7	1
Cc1cccc(-n2ncc3c(N4CCC5(CC4)OCCO5)ncnc32)c1	97.6*	49.0*	-2.4	1.7
CC(=O)Nc1ccc2c(c1)nc(CN1CCCC1)n2C	x	x	x	1
COCC(O)CSc1nc(C)[nH]c1[N+](=O)[O-] (stereo not drawn)	x	x	x	0.9
COc1cc(C(=O)OCC(=O)c2cc(C)n(C)c2C)cc(OC)c1OC	51.7*	36.3	0.1	1.1
Cn1ccnc1C(O)(c1nnc(-c2ccccc2)o1)C(F)(F)F (stereo not drawn)	-1.0	3.4	0.2	1.2
Cc1c(-c2nc(N)nc(Nc3ccc(F)cc3)n2)oc2ccccc12	77.9*	73.8*	16.5	1.7
CCN1C(=S)SC(=O)C1=C1C=C(C)N(Cc2ccco2)C(C)=C1	52.9*	18.5	x	1.8
CCCCOc1ccc(-c2nnn(CC(=O)NCc3ccco3)n2)cc1	37.0	197.6*	-10.8	0.8
Cn1cnc2cc(NC(=O)c3ccco3)ccc21	40.5	27.4	4.8	1
COC(=O)c1ccc(C(NC(=O)c2ccccc2)[C@]2(C)C[C@H]2C2CCCCC2)cc1 (stereo partly drawn)	x	x	x	1.2
CC(C)Cn1cc(C(=O)N2CCN(c3ccccn3)CC2)c2c3ccccc3n(C)c2c1=O	12.7	22.6	0.0	1.3
CCOc1ccc2nc(N3CCCCCC3)sc2c1	58.4*	36.3	-7.2	1.2
N#CCCC12CCCCC1=Nc1ccccc12 (stereo not drawn)	-2.0	-15.5	19.0*	1
COC(=O)c1ccccc1NC(=O)COC(=O)CSCC(=O)N1CCOCC1	-3.9	0.0	19.2*	1.2
COc1ccc2[nH]cc(CCN=C3SCC(=O)N3C)c2c1	14.6	-11.0	-3.6	1.3
CCN(CC(=O)Nc1ccc2c(c1)OCCO2)S(=O)(=O)c1ccc(C)cc1	x	x	x	1
COCC(C)NS(=O)(=O)c1ccc(NC(=O)C(Cc2ccccc2)NC(N)=O)cc1 (stereo not drawn)	9.4	-2.8	-3.2	1.1
COc1ccc(-c2noc(-c3ccccc3Cl)n2)cc1OC	45.4	81.9*	1.5	1.7
c1ccc(-n2ncc3c(N4CCC5(CC4)OCCO5)ncnc32)cc1	x	x	x	1.6
C/C(=N\O)c1ccc2c3ccccc3n(C)c2c1	54.3*	45.0	5.7	1.5
CCN(CC(=O)NCc1ccc(F)cc1)CC(O)COCc1cccc(OC)c1 (stereo not drawn)	1.1	-4.5	1.5	1.1
Cc1nc2nc(C)c(CCC(=O)O)c(C)n2n1	x	x	x	1.2
O=C(c1cc2c(=O)n3ccccc3nc2s1)N1CCOCC1	59.9*	24.3	1.6	1.5
O=C1c2ccccc2C(=O)C1c1ccncc1	1.2	31.6	50.7*	0.6
SMILES	SF1 activator	RORA act	JNK3 blocker	MT1-MMP txn act
Cc1ccc(-n2nc(C)c(C3C(C#N)=C(N)OC4=C3C(=O)CC(C)(C)C4)c2Cl)cc1 (stereo not drawn)	57.0*	30.0	2.7	1
COC(=O)[C@@]1(Cc2ccccc2)[C@H]2c3cc(C(=O)N4CCCC4)n(CCO)c3C[C@H]2CN1C(=O)c1ccccc1	x	x	x	1.2
Cc1ccc(NC(=O)CSc2nnc(-c3ccncc3)n2N)cc1C	11.0	-6.0	x	1.3
O=C1c2ccccc2-c2c1cccc2C(=O)N1CCCCC1	x	x	x	1.3
O=C(NCC1COc2ccccc2O1)c1ccc(Cl)cc1 (stereo not drawn)	59.5*	32.3	3.4	1.3
CCOC(=O)N1CCN(S(=O)(=O)c2ccc(Br)s2)CC1	-3.6	-0.4	-2.1	1.3
CCOc1cccc(C(=O)NC2CCCCC2)c1	52.0*	31.0	1.9	1.4
O=C(N=C1SCC(=O)N1c1ccccc1Cl)c1ccco1	54.7*	62.3*	2.6	1.5
CC(=O)Nc1ccc2nc(-c3ccccn3)[nH]c2c1	47.5	65.0*	2.8	1.3
Cc1cc(NCCN2CCOCC2)n2ncc(-c3ccccc3)c2n1	90.9*	66.0*	-5.6	1.4
CN(C)C=Nc1ccc2nn(-c3ccccc3)nc2c1	73.7*	47.9	4.5	1.4
Cc1sc2nc3n(c(=O)c2c1C)Cc1ccccc1-3	56.1*	73.2*	-5.4	1.9
